Rows were chosen to be rich in hits. Some 4% of all compounds tested hit in one or more screens of this group.
GRIN3A LBD mod: modulates the human NR3A ligand-binding domain. NR3A LBD differential scanning fluorimetry, Tm shift; 0% = protein alone, 100% = glycine-bound protein. Tm shift relative to glycine control, % at 25 µM. 340,000 tested, 2.5% active. AID 1259313;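 active = melting temperature shift of at least 10% of the positive control shift, at one fixed dose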
SENP1 inh: inhibitors of human SENP1 SUMO protease catalytic domain | Q9P0U3 | recombinant SENP1 catalytic domain, CyPet-SUMO1-YPet FRET cleavage | inhibition, % at 10 µM | 360,000 tested, 0.21% active;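 active = inhibition at least 30% at 10 µM, raw YFP signal under a set limit, fluorescence ratio 0.5 to 1.5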;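 note: 0% = enzyme with DMSO and 100% = no enzyme wells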
Target sequence (Q9P0U3 419-644 limits assumed): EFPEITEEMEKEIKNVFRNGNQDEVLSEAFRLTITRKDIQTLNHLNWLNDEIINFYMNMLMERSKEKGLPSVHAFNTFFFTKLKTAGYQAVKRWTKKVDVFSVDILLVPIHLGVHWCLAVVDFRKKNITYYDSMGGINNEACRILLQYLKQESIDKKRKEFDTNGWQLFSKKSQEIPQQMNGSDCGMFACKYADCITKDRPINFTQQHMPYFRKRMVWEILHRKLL
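Material: hSENP1 catalytic domain, recombinant; medium: Tris pH 8 with BME, BSA, NP40 and catalase; compound: single concentration of 10 µM compound, 0.5% DMSO final; technique: FRET read of cyan and yellow fluorescence; timing: 50 min enzyme reaction, room temperature, light-protected; reagent: SFCypet-SUMO1-SFYpet substrate at 25 nM; control set: no-enzyme low, enzyme-DMSO high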
Cardio protect: modulators protecting cardiomyocytes from myocardial damage; protection from H2O2 cell death, % at 20 µM; 360,000 tested, 0.63% active; AID 588492; H9c2 cardiomyocytes, H2O2 injury protection, ATPLite, 2 h;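 active = compounds giving at least 50% protection of heart cells from peroxide-induced death in the single-dose screen, raw or plate-pattern-corrected value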;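 note: 0% = DMSO wells with peroxide and 100% = DMSO wells without peroxide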
hiPSC survival: increases survival of single human iPS cells | survival enhancement, % at 20 µM | AID 602274 | hiPSC single-cell survival, ATPlite luminescence; 100% = ROCK inhibitor wells, 0% = DMSO | 360,000 tested, 0.044% active; in the data active = survival enhancement above about 18%;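 note: cells exposed to compounds for 16 hours before the ATP read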
Arrestin-AP2 inh: inhibitors of human beta-arrestin and AP2 interaction. FITC-arrestin peptide / GST-AP2 beads, flow cytometry; AP2 beta2 appendage carries R879A mutation. inhibition, % at 10 µM. AID 504490. 340,000 tested, 0.31% active;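 active = inhibition above a set limit, near 3 SD of compounds lacking own fluorescence, cut at about 54% in these data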;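 note: plate controls were DMSO wells for no effect and 5 µM unlabelled arrestin peptide for full effect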
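system = GST-tagged AP2 beta2-adaptin appendage (R879A) on 4 µm glutathione beads | reagent = FITC-labelled arrestin peptide probe, 50 nM final | schedule = compound with beads 12 min RT, then probe 1 h RT | signal = HyperCyt-sampled flow cytometry, FL1 channel, ex 488/em 535 nm | read-out = percent response from loss of bead-bound FITC fluorescence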
FAS-TE inh: blocks the thioesterase domain of human fatty acid synthase; P49327; recombinant FAS-TE, OMFH fluorogenic substrate, fluorescence endpoint; inhibition, % at 15 µM; 360,000 tested, 0.67% active;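 active = compounds whose normalised, plate-corrected inhibition of enzyme fluorescence in the single-dose primary screen is 50% or more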;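 note: 0% = DMSO with enzyme and 100% = substrate without enzyme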
FAS-TE conf: confirmation of human fatty acid synthase thioesterase inhibitors; shares compounds with FAS-TE inh; recombinant FAS-TE, OMFH fluorogenic substrate, fluorescence; inhibition, % at 15 µM; 2,300 tested, 45% active; AID 624325;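 active = compounds inhibiting the enzyme by at least 50% at 15 µM in any one of the replicates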;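 note: 0% = enzyme with DMSO only and 100% = wells lacking enzyme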
Starred values were filed as active, the others as inactive; . = no result given.

SMILES	GRIN3A LBD mod	SENP1 inh	Cardio protect	hiPSC survival	Arrestin-AP2 inh	FAS-TE inh	FAS-TE conf
CC(C)COc1ccc(C(=O)N/C(=C/c2cccc([N+](=O)[O-])c2)C(=O)O)cc1	1	2	2	0	6	57*	59*
COc1ccc2c(c1)C(=O)N1[C@H]3c4cc(Br)ccc4OC[C@@H]3[C@H](c3ccccc3)[C@]1(C)C(=O)N2	2	-8	4	2	11	78*	41*
CCOc1ccc(-c2c(C(=O)N/N=C/c3ccc(C)cc3)nnn2-c2nonc2N)cc1	7	0	-1	0	6	22	.
O=C(NCc1ccco1)c1cccc2c(-c3ccc(F)c(F)c3)coc12	.	0	1	1	.	25	.
O=C(Oc1ccc(N(Cc2cccs2)C2=NS(=O)(=O)c3ccccc32)cc1)c1ccccc1	-2	3	-2	1	5	60*	-8
CCN(CC(=O)Nc1ccc(OC)cc1)C(=O)C1CC(=O)N(Cc2ccccc2)C1 (centres undefined)	.	3	-1	10	.	-7	.
CS(=O)(=O)N1CCc2cc(-c3csc(NC(=O)Cc4cccs4)n3)ccc21	1	-6	-10	-2	3	62*	29*
Cc1cccc(CN(Nc2ccccc2)c2ccccc2)n1	.	4	-8	-2	.	9	.
Cc1cc(C)c2[nH]c(=O)c(CN(Cc3cccs3)C(=S)NCc3ccco3)cc2c1	-3	-3	-12	1	3	62*	27
Cc1ccc(C(=O)N2CCCC2)cc1S(=O)(=O)N1CCOCC1	0	1	-1	0	0	-9	.
CN1C2=CC=CC=CC2=[N+](C)C12C([N+](=O)[O-])=CC(=[N+]([O-])[O-])C=C2[N+](=O)[O-] (centres undefined)	-2	2	-2	0	-10	-2	.
O=C1OC(c2ccccc2)=NC12CC2c1ccc(Cl)cc1 (centres undefined)	3	-1	6	4	18	90*	97*
Cc1ccc(C(=O)N2[C@@H]3CN(C)C(=O)[C@@]2(C)[C@H]2C(=O)N(C)C(=O)[C@@H]32)cc1	3	0	2	1	-7	-5	.
COCCCNC(=O)C[C@H]1C[C@H](C(=O)N2CCOCC2)[C@@]2(CCC3CCCC3)c3[nH]c4cc(-c5ccco5)ccc4c3CCN2C1=O	0	-32	2	1	7	59*	29*
Cc1cc2[nH]c(=S)[nH]c2cc1C	2	1	13	-2	-1	-4	.
COc1ccccc1C(=O)Nc1ccc(S(=O)(=O)N2CCc3ccccc32)cc1	-1	1	-5	-1	-5	51*	26
CCCC12CN(C(=O)c3ccc([N+](=O)[O-])cc3)CC(C)(CN(C(=O)c3ccc([N+](=O)[O-])cc3)C1)C2=O	-5	4	1	-1	-4	55*	62*
O=C(Nc1ccccc1C(=O)NCc1ccco1)c1ccco1	-1	-2	7	5	24	-6	.
COc1ccc2c(c1)OC[C@H]1[C@H]2N2C(=O)CN(Cc3ccc(C)cc3)C(=O)[C@@]2(C)[C@H]1c1ccccc1	-3	1	1	2	3	62*	35
O=C(CC1C[C@H](C(=O)N2CCOCC2)[C@@]2(CCC3CCCC3)c3[nH]c4ccccc4c3CCN2C1=O)NCCN1CCOCC1 (some centres undefined)	-3	3	-12	-2	-2	76*	87*
Cc1c(-c2ccccc2)oc2c(C(=O)N3CCN(c4ccc([N+](=O)[O-])cc4)CC3)cccc2c1=O	-25	-4	11	0	38	60*	10
Oc1ccccc1-c1nc(/C=C/c2ccccc2)nn1-c1ccccc1	-5	1	-5	1	21	14	.
O=C(N/N=C/c1ccccn1)c1cc(-c2ccc(Br)s2)[nH]n1	9	-4	47	-1	16	0	.
COC(=O)c1ccc2nc(NC(=O)C(C)C)sc2c1	-3	-36	-9	-2	25	-6	.
C/C=C/C=N/NC(=O)CN(c1ccc(Br)cc1)S(=O)(=O)c1ccccc1	2	0	-1	-2	1	58*	72*
SMILES	GRIN3A LBD mod	SENP1 inh	Cardio protect	hiPSC survival	Arrestin-AP2 inh	FAS-TE inh	FAS-TE conf
CN(C)CCCNC(=O)C[C@H]1C[C@H](C(=O)N2CCOCC2)[C@@]2(CCC3CCCC3)c3[nH]c4cc(-c5ccco5)ccc4c3CCN2C1=O	-1	-5	-7	-2	2	70*	78*
COCc1cc(C)nc(SCC[N+](C)(C)CC(=O)Nc2ccccc2)c1C#N	0	0	-4	0	10	53*	63*
O=C(Nc1cccc([N+](=O)[O-])c1)NC1CCCCCCC1	-2	1	-16	0	-1	53*	63*
C#CCN(C[C@H]1[C@H](OC(=O)NCc2ccccc2)[C@H](OC(=O)NCc2ccccc2)C[C@H]2C(=O)N(c3ccccc3)C(=O)[C@@H]12)S(=O)(=O)c1ccc(C)cc1	.	0	4	-2	.	62*	20
CCCn1nc(C(=O)OCC(=O)Nc2ccc(C(N)=O)cc2)c2ccccc2c1=O	-2	-3	3	-3	2	-6	.
COc1cc(/C=C2\CCC(C)C3=C(c4cc(OC)c(OC)c(OC)c4)C(C#N)=C(N)OC32)cc(OC)c1OC (centres undefined)	1	-9	-5	-3	-4	-69	.
CCN1CCN(C(=O)NC2CCCCC2)CC1	1	1	-4	0	26	-4	.
COc1cc(-c2nnc(COC(=O)c3ccc([N+](=O)[O-])o3)o2)cc(OC)c1OC	.	0	36	-1	.	-3	.
O=C(Nc1ccc(Cl)cc1)N1CCCN(c2ccc(C(F)(F)F)cc2[N+](=O)[O-])CC1	8	2	-7	1	6	54*	21
Cc1cccc(-n2cnc3c(sc4nc(N5CCOCC5)c5c(c43)CCCC5)c2=O)c1	0	3	-4	0	-15	66*	6
Oc1ccccc1Cn1nnc2ccccc21	3	1	0	1	37	-4	.
Cc1ccc(OCc2cc(C(=O)Nc3ccccc3)oc2C)cc1	.	0	-17	4	-2	21	.
CC(C)(C)N1C(=O)[C@H]2[C@@H](c3ccc(Br)cc3)N3C(=O)N(c4ccc(Br)cc4)C(=O)[C@@]3(Cc3ccccc3)[C@H]2C1=O	-1	0	3	1	1	91*	51*
COC(=O)c1sc(NC(C)=O)c(C(=O)OC)c1C	-1	2	-5	0	4	0	.

Screening results deposited in PubChem by several laboratories.
